According to ChEMBL document CHEMBL4480455, “Anti-inflammatory Property of Imperatorin on Alveolar Macrophages and Inflammatory Lung Injury” (J Nat Prod, 2019):
Calls of active or inactive are those of the source. The rule behind the calls is not given here.

Key:
[1] = tested on: Mus musculus; assay: Effect on morphological changes in lungs of C57BL/6 mouse at 4 mg/kg, ip administered for 3 days by H and E staining based microscopic analysis; type: ADME, organism-based; conditions: in vivo, 72 h
How it was run: (§1)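 Male C57BL/6 mice dosed i.p. for 3 days, then given zymosan (4 mg/kg, i.t.) or saline. Lungs harvested 24 h later. Right lung fixed in 10% formalin, embedded in paraffin, cut into 5 μm sections, stained with H&E or Masson's trichrome and examined by microscopy. Collagen also measured by hydroxyproline assay on lung lysates. Mean ± SD, n≥4.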

[2] = tested on: Mus musculus; assay: Antiinflammatory activity in zymosan induced C57BL/6 mouse model of lung injury assessed as reduction in immune cell infiltration at 4 mg/kg, ip pretreated for 3 days followed by zymosan challenge and measured after 24 hrs by H and E staining based microscopic analysis; type: functional, organism-based; how it was run: as §1
[3] = tested on: Mus musculus; assay: Antiinflammatory activity in zymosan induced C57BL/6 mouse model of lung injury assessed as reduction in hypertrophic smooth muscle cells at 4 mg/kg, ip pretreated for 3 days followed by zymosan challenge and measured after 24 hrs by H and E staining based microscopic analysis; type: functional, organism-based; how it was run: as §1
[4] = tested on: Mus musculus; assay: Antiinflammatory activity in zymosan induced C57BL/6 mouse model of lung injury assessed as reduction in thinkened basement membrane at 4 mg/kg, ip pretreated for 3 days followed by zymosan challenge and measured after 24 hrs by H and E staining based microscopic analysis; type: functional, organism-based; how it was run: as §1
[5] = tested on: Mus musculus; assay: Antiinflammatory activity in zymosan induced C57BL/6 mouse model of lung injury assessed as reduction in subepithelial collagen deposition/fibrosis at 4 mg/kg, ip pretreated for 3 days followed by zymosan challenge and measured after 24 hrs by Masson's trichrome staining based microscopic analysis; type: functional, organism-based; how it was run: as §1
[6] = tested on: Mus musculus; assay: Antiinflammatory activity in zymosan induced C57BL/6 mouse model of lung injury assessed as reduction in collagen deposition at 4 mg/kg, ip pretreated for 3 days followed by zymosan challenge and measured after 24 hrs by hydroxyproline assay; type: functional, organism-based; how it was run: as §1
[7] = tested on: Mus musculus; assay: Antiinflammatory activity in zymosan induced C57BL/6 mouse model of lung injury assessed as reduction in wet to dry lung edema ratio at 4 mg/kg, ip pretreated for 3 days followed by zymosan challenge and measured after 24 hrs; type: functional, organism-based
How it was run: (§2)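 Male C57BL/6 mice, 25–30 g. Dosed i.p. daily for 3 days, then zymosan 4 mg/kg in 40 μL saline given by intratracheal instillation. After 24 h, BALF collected with five 0.2 mL PBS washes and centrifuged. Supernatant assayed for PGE2 and total protein. Cells counted by hemocytometer, and ≥300 cells on stained smears scored for differential counts. Left lung weighed, dried at 48 °C for 48 h, reweighed for wet/dry ratio.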

[8] = tested on: Mus musculus; assay: Antiinflammatory activity in zymosan induced C57BL/6 mouse model of lung injury assessed as reduction in total protein level in BALF at 4 mg/kg, ip pretreated for 3 days followed by zymosan challenge and measured after 24 hrs; type: functional, organism-based; how it was run: as §2
[9] = tested on: Mus musculus; assay: Antiinflammatory activity in zymosan induced C57BL/6 mouse model of lung injury assessed as reduction in PGE2 production in BALF at 4 mg/kg, ip pretreated for 3 days followed by zymosan challenge and measured after 24 hrs by ELISA; type: functional, organism-based; how it was run: as §2
[10] = tested on: Mus musculus; assay: Antiinflammatory activity in zymosan induced C57BL/6 mouse model of lung injury assessed as reduction in immune cell infiltration in BALF at 4 mg/kg, ip pretreated for 3 days followed by zymosan challenge and measured after 24 hrs by Diff-Quick staining based assay; type: functional, organism-based; how it was run: as §2
[11] = species: Mus musculus; assay: Antiinflammatory activity in mouse MHS cells assessed as reduction in zymosan-induced iNOS mRNA expression preincubated for 30 mins followed by zymosan challenge and measured after 6 to 24 hrs by TRIzol reagent based qRT-PCR analysis; type: functional, cell-based
How it was run: (§3)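 MH-S alveolar macrophages grown in RPMI 1640 with 10% FBS at 37 °C and 5% CO2. Cells pretreated for 30 min, then given zymosan 10 μg/mL for 6 h. mRNA measured by SYBR Green real-time PCR (95 °C 10 min; 42 cycles of 95 °C 10 s, 60 °C 60 s) with actin as reference. Normalized to control; mean ± SD, n≥3.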

[12] = species: Mus musculus; assay: Antiinflammatory activity in mouse MHS cells assessed as reduction in zymosan-induced COX2 mRNA expression preincubated for 30 mins followed by zymosan challenge and measured after 6 to 24 hrs by TRIzol reagent based qRT-PCR analysis; type: functional, cell-based; how it was run: as §3
[13] = species: Mus musculus; assay: Antiinflammatory activity in mouse MHS cells assessed as reduction in zymosan-induced iNOS protein expression preincubated for 30 mins followed by zymosan challenge and measured after 6 to 24 hrs by Western blotting analysis; type: functional, cell-based
[14] = species: Mus musculus; assay: Antiinflammatory activity in mouse MHS cells assessed as reduction in zymosan-induced COX2 protein expression preincubated for 30 mins followed by zymosan challenge and measured after 6 to 24 hrs by Western blotting analysis; type: functional, cell-based
[15] = Antiinflammatory activity in mouse MHS cells assessed as reduction in zymosan-induced iNOS protein expression at 1.5 ug/ml preincubated for 30 mins followed by zymosan challenge and measured after 6 to 24 hrs by Western blotting analysis relative to control (reference value: 2.93 +/- 0.84); type: functional
[16] = Antiinflammatory activity in mouse MHS cells assessed as reduction in zymosan-induced iNOS protein expression at 15 ug/ml preincubated for 30 mins followed by zymosan challenge and measured after 6 to 24 hrs by Western blotting analysis relative to control (reference value: 2.93 +/- 0.84); type: functional
[17] = Antiinflammatory activity in mouse MHS cells assessed as reduction in zymosan-induced COX2 protein expression at 1.5 ug/ml preincubated for 30 mins followed by zymosan challenge and measured after 6 to 24 hrs by Western blotting analysis relative to control (reference value: 2.2 +/- 1.8); type: functional
[18] = Antiinflammatory activity in mouse MHS cells assessed as reduction in zymosan-induced COX2 protein expression at 15 ug/ml preincubated for 30 mins followed by zymosan challenge and measured after 6 to 24 hrs by Western blotting analysis relative to control (reference value: 2.2 +/- 1.8); type: functional
[19] = Effect on iNOS protein expression in mouse MHS cells at 15 ug/ml after 30 mins by Western blotting analysis relative to tubulin (reference value: 1); type: ADME, cell-based; conditions: 0.5 h
[20] = Effect on COX2 protein expression in mouse MHS cells at 15 ug/ml after 30 mins by Western blotting analysis relative to tubulin (reference value: 1); type: ADME, cell-based; conditions: 0.5 h
[21] = species: Mus musculus; assay: Antiinflammatory activity in mouse MHS cells assessed as reduction in zymosan-induced nitrite production at 1.5 to 15 ug/ml preincubated for 30 mins followed by zymosan challenge and measured after 6 to 24 hrs by Griess assay; type: functional, cell-based
How it was run: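 MH-S cells pretreated for 30 min, then given zymosan 10 μg/mL for 24 h. Supernatant nitrite reacted with equal volumes of 0.1% NED and 1% sulfanilamide in 5% phosphoric acid, 10 min in the dark. Absorbance read at 520 nm. Mean ± SD, n≥3.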

In the case of `CC(C)=CCOc1c2occc2cc2ccc(=O)oc12` [PENTOSALEN], the Activity [1] was “Non-Toxic”, the Activity [2] was “Active” and the Activity [3] was “Active”. For the same molecule, the Activity [4] was “Active”, the Activity [5] was “Active” and the Activity [6] was “Active”. For the same molecule, the Activity [7] was “Active”, the Activity [8] was “Active” and the Activity [9] was “Active”. The Activity [10] was “Active”, the Activity [11] was “Dose-dependent effect” and the Activity [12] was “Dose-dependent effect”. The Activity [13] was “Dose-dependent effect”, the Activity [14] was “Dose-dependent effect” and the “fold change (FC)” value [15] was 2.5. The “fold change (FC)” value [16] was 1.5, the “fold change (FC)” value [17] was 2.2 and the “fold change (FC)” value [18] was 1.8. The “fold change (FC)” value [19] was 0.9, the “fold change (FC)” value [20] was 0.7 and the Activity [21] was “Active”.
